Test results from publication PMC7305985 (Molecular cell, 2020).

B1: E662/3A: KAP1 PHD point mutant E662/E663 to A; GST-PHD-BD or FLAG-tagged KAP1 (protein)
chain: PGGGPGTLDDSATICRVCQKPGDLVMCNQCEFCFHLDCHLPALQDVPGAAWSCSLCHVLPDLKEEDGSLSLDGADSTGVVAKLSPANQRKCERVLLALFCHEPCRPLHQLATDSTFSLDQPGGTLDLTLIRARLQEKLSPPYSSPQEFAQDVGRMFKQFNKLTEDKADVQSIIGLQRFFETRMNEAFGDTKFSAVLVEPPPMSLPGAGLSSQELSGGPGDGP
modifications: left off: GST, N-terminal, kept
B2: L637A: control mutation L637 in flexible loop between the PHD and BD (protein)
chain: PGGGPGTLDDSATICRVCQKPGDAVMCNQCEFCFHLDCHLPALQDVPGEEWSCSLCHVLPDLKEEDGSLSLDGADSTGVVAKLSPANQRKCERVLLALFCHEPCRPLHQLATDSTFSLDQPGGTLDLTLIRARLQEKLSPPYSSPQEFAQDVGRMFKQFNKLTEDKADVQSIIGLQRFFETRMNEAFGDTKFSAVLVEPPPMSLPGAGLSSQELSGGPGDGP
modifications: left off: GST, N-terminal, kept

What was measured:
mono-nucleosomes = experiment: Nucleosome binding assay; set-up: species or system Human; conditions: relative to WT KAP1; overnight 4°C, pH 7.5; Figure 5E
In short: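 GST-tagged protein, expressed in bacteria (0.1 mM IPTG, 3 hr, 37°C), was used at 2 µg with 2 µg recombinant biotinylated mono-nucleosomes. Pulldown was on StrepTactin agarose for 1 hr, with 4 washes and boiling elution. 5% input and 20% eluate were blotted with anti-GST 1:5000.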

[1] = test system: KAP1 target genes in shKAP1 HCT116 cells; experiment: Reconstitution assay, RT-qPCR of KAP1 target genes; type: cell-based; conditions: shKAP1 HCT116, 48 hr; relative to shNT+GFP, normalized to RPL19, n=3; Figure 5H
[2] = test system: KAP1 target gene promoters; experiment: FLAG ChIP-qPCR of reconstituted KAP1 proteins; type: cell-based; conditions: shKAP1 HCT116, FLAG ChIP-qPCR, % Input, n=3; Figures 5I, 6F
In short: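 Epitope-tagged KAP1 was re-expressed in shKAP1 HCT116 cells by 1 µg plasmid transfection over 48 hr. Anti-FLAG ChIP used 0.5% formaldehyde crosslinking (10 min) and 150 mM glycine quench. Beads were washed 4 times with each of RIPA, low-salt, high-salt, LiCl and TE buffers. Elution was 30 min at 65°C, de-crosslinking 4 hr at 65°C with proteinase K, and read-out was qPCR.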

Molecule	reduction of KAP1's ability to interact with mono-nucleosomes (mono-nucleosomes)	restoration of KAP1 target gene expression (WT and point mutants) [1]	localization to KAP1 target gene promoters [2]
B1	~ 80%	but not E662/3A, restored KAP1 target gene expression	but not E662/3A, localized to all tested gene promoters
B2		restored KAP1 target gene expression	localized to all tested gene promoters
